Target: GABA-A receptor; anion channel
Experiment: Displacement of [3H]gamma-amino butyric acid from Gamma-aminobutyric acid (GABA-A) receptor of human cerebellar cortex preparation

SMILES	Ki [nM]
NC(=O)CCC/N=C(\c1ccc(Cl)cc1)c1cc(F)ccc1O [PROGABIDE]	40000
CCCC(CCC)C(=O)[O-].[Na+] [VALPROATE SODIUM]	> 100000
O=C([O-])CCC/N=C(\c1ccc(Cl)cc1)c1cc(F)ccc1O.[Na+]	680
NCc1cc(=O)[nH]o1 [MUSCIMOL]	11

Species: Mus musculus
Experiment: Effective dose which decreases the 50% of the convulsions induced by bicuculline in mice
Assay type: functional

SMILES	ED50 [mg/kg]
NC(=O)CCC/N=C(\c1ccc(Cl)cc1)c1cc(F)ccc1O [PROGABIDE]	20
CCCC(CCC)C(=O)[O-].[Na+] [VALPROATE SODIUM]	33
O=C([O-])CCC/N=C(\c1ccc(Cl)cc1)c1cc(F)ccc1O.[Na+]	15
NCc1cc(=O)[nH]o1 [MUSCIMOL]	0.25

Target: GABA-A receptor; anion channel
Experiment: Displacement of [3H]gamma-amino butyric acid from Gamma-aminobutyric acid (GABA-A) receptor of rat brain

SMILES	Ki [nM]
NC(=O)CCC/N=C(\c1ccc(Cl)cc1)c1cc(F)ccc1O [PROGABIDE]	14000
CCCC(CCC)C(=O)[O-].[Na+] [VALPROATE SODIUM]	> 100000
O=C1NC(=O)C(c2ccccc2)(c2ccccc2)N1 [PHENYTOIN]	> 100000
O=C([O-])CCC/N=C(\c1ccc(Cl)cc1)c1cc(F)ccc1O.[Na+]	590
NCc1cc(=O)[nH]o1 [MUSCIMOL]	4

Test system: Mus musculus
Experiment: Lethal dose which causes death in 50% of the mice within 48 hr of ip administration
Assay type: functional
Procedure, shortened: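 Male albino CD1 mice (18–22 g) dosed intraperitoneally, then returned to home cages, 10 per cage. Deaths per dose were counted at 48 h. LD50 was estimated on log-probit paper.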

SMILES	LD50 [mg/kg]
NC(=O)CCC/N=C(\c1ccc(Cl)cc1)c1cc(F)ccc1O [PROGABIDE]	900
CCCC(CCC)C(=O)[O-].[Na+] [VALPROATE SODIUM]	1000
O=C1NC(=O)C(c2ccccc2)(c2ccccc2)N1 [PHENYTOIN]	250
O=C([O-])CCC/N=C(\c1ccc(Cl)cc1)c1cc(F)ccc1O.[Na+]	420
NCc1cc(=O)[nH]o1 [MUSCIMOL]	17

Species: Mus musculus
Experiment: Effective dose which decreases the 50% of the lethality induced by bicuculline in mice
Assay type: functional
Procedure, shortened: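 Mice given ip serial doses 30 min before iv bicuculline at 0.9 mg/kg, 10 animals per drug per dose per experiment. ED50, the dose protecting half the mice from lethality, derived by log-probit plot.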

SMILES	ED50 [mg/kg]
NC(=O)CCC/N=C(\c1ccc(Cl)cc1)c1cc(F)ccc1O [PROGABIDE]	65
CCCC(CCC)C(=O)[O-].[Na+] [VALPROATE SODIUM]	130
O=C1NC(=O)C(c2ccccc2)(c2ccccc2)N1 [PHENYTOIN]	50
O=C([O-])CCC/N=C(\c1ccc(Cl)cc1)c1cc(F)ccc1O.[Na+]	70
NCc1cc(=O)[nH]o1 [MUSCIMOL]	> 2
